Assay [1] is described as follows: S. cerevisiae growth inhibition in permissive medium (OD615), pilot counter-assay for S. cerevisiae lifespan shortening project, permissive growth control (AID 705;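 active = growth inhibition above 25% in both replicates, a cutoff set 3 SD above the mean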). The conditions noted are these: OD615, 24 h, at 10 µM, active compounds read high. The method, boiled down: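 System: Engineered DeaD yeast | Buffer or medium: SC raffinose/galactose permissive medium | Incubation: Cells pre-grown 4 h, then 24 h compound exposure, 30 °C humidified | Measured by: Absorbance (optical density) at 615 nm | Read-out: Reduction in yeast growth (OD615)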

The nature of assay [2]: S. cerevisiae growth inhibition in restrictive medium, OD615, pilot screen, restrictive growth control, yeast lifespan reduction project (AID 706;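 active = growth inhibition above a set limit, 3 SD over mean compound inhibition, in both replicates, cut at about 43% in these data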;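 note: modified DeaD lifespan yeast strain shifted to restrictive glucose medium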). The conditions noted are these: OD615, 48 h, at 10 µM, active compounds read high. The method, boiled down:
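Material: modified S. cerevisiae; Medium: glucose-based CSMM-D restrictive medium; Compound dosing: one concentration, 10 µM final, 0.25% DMSO; Incubation: 48 h compound exposure at 30 °C; Measured by: OD615.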

A short description of assay [3]: doxorubicin toxicity protection in MRP-1 cells – H69AR cells, CellTiter-Glo, duplicate, MRP-1 activator project, pilot screen (AID 807;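 active = viability increase at or above a cutoff of the median across tested compounds plus 3 SD, cut at about 8.5% in these data, passing the limit was not always enough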;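 note: compound pretreatment 18-22 h then 72 h combined with doxorubicin; 0% = doxorubicin alone and 100% = vehicle without doxorubicin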). The conditions noted are these: H69AR viability with doxorubicin, CellTiter-Glo luminescence; at 10 µM; active compounds read high.
A short description of assay [4]: viability of HCT116 without oncogenic beta-catenin – human colon tumor cells, pilot screen (AID 823).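 Note: 0% = wells killed by 20 µM Hyamine and 100% = untreated DMSO cell wells.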 The conditions noted are these: HCT116 beta-catenin knockout viability, CellTiter-Glo, 60 h; at 10 µM; active compounds read low. For orientation: In ATP-based viability assays light output follows the ATP content of the culture.
Assay [5] in a line: viability of PTEN-null HCT116 cells – cell-based, HCT116 clonal line, CellTiter-Glo, pilot screen (AID 824;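 active = viability at or below 27.92% in each of two runs, the all-compound median minus 4 SD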;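 note: 0% = 20 µM Hyamine control and 100% = vehicle cell control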). The settings on record: HCT116 PTEN-deleted viability, 60 h, at 10 µM, active compounds read low.
The nature of assay [6]: RAM pathway blockade in budding yeast – dse1pr::URA3 reporter, 5-FOA selection, pilot screen (AID 869;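 active = inhibition over a set limit, the all-compound mean plus 3 SD, in both replicate runs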;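 note: 0% = DMSO wells with no growth and 100% = 10 µM 1-NA-PP1 with full growth; RAM network block rescues cells from 5-FOA so hits raise OD615 growth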). The conditions noted are these: S. cerevisiae dse1pr::URA3 5-FOA growth, OD615, 2 d; at 10 µM; active compounds read high; strain carries analog-sensitive mutant Cbk1 kinase.
A short description of assay [7]: RAM signaling pathway blockade in yeast – S. cerevisiae, Pdr1DBD-CYC8 efflux-inhibited sensitized strain, primary screen (AID 1298;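 active = RAM network inhibition above 8.4% in each of two replicates, 3 SD over the compound average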;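 note: 0% = DMSO untreated cells without growth and 100% = 10 µM 1-NA-PP1 full growth; higher means more yeast growth rescued from 5-FOA killing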). The settings on record: S. cerevisiae cbk1-as DSE1-URA3 strain, 5-FOA growth OD615, 2 d; at 50 µM; active compounds read high.

Values without a mark were called inactive. Results filed as inconclusive are left out. Calls of active or inactive are those of the source.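 Rule for the calls, unless noted: active = cell viability at or below a set limit in both duplicate runs, the limit being the all-compound median minus 4 SD (cut at about 23% in these data, passing the limit was not always enough); inconclusive = no clear call, values can overlap the other calls; inactive = the rest.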

One may read the viability as a read-out of living cells in per cent, often relative to untreated cells. In general, inhibition refers to the relative decrease from the control value, in per cent.

Take `O=C(O)c1cccc(CN2C(=O)CSC2=O)c1`: the growth inhibition in assay [1] is -9.39%; in assay [2], -12.3%. Moreover, the viability increase in assay [3] is -0.3%. The viability is 95.7% in assay [4] and 97.5% in assay [5]. Moreover, in assay [6], the inhibition was 0.91%. Besides, the RAM network inhibition in assay [7] is 1.41%.
For the compound `Cc1oc(-c2cccs2)nc1CS(=O)CC(=O)NCCCN1CC(C)CC(C)C1` (centres undefined), the growth inhibition in assay [1] was -8.47%; in assay [2], -12.7%. Also, the viability increase in assay [3] was -1.75%. The viability in assay [4] is 93.9%; in assay [5] it was 92.4%. In assay [6], the inhibition is 2.27%. Besides, the RAM network inhibition in assay [7] is 3.39%.
In the case of `CC(C)CC(/C(O)=C(\C#N)c1nc2ccccc2[nH]1)N1C(=O)c2ccccc2C1=O` (centres undefined), the figures for the growth inhibition in assay [1] and in assay [2] were -13.3% and -18.9%, respectively. The viability increase in assay [3] was -2.01%. Also, the viability is 82% in assay [4] and 73.3% in assay [5]. Moreover, the inhibition in assay [6] was 3.05%. In assay [7], the RAM network inhibition is 4.23%.
Take `CCOC(=O)Nc1cc(C)c(Cl)cc1OC`: the growth inhibition in assay [1] is -8.55%; in assay [2], -0.98%. In addition, the viability increase in assay [3] was -2.98%. Moreover, the viability in assay [4] is 84.5%; in assay [5] it was 75.7%. The inhibition in assay [6] is 2.17%. Besides, the RAM network inhibition in assay [7] is 5.3%.
With `Cc1cc(Nc2ccc(Br)cc2F)n2nc(C)nc2n1`, the growth inhibition is -19.2% in assay [1] and -14.2% in assay [2]. Also, the viability increase in assay [3] was -4.07%. Also, the viability in assay [4] was 88.3%; in assay [5], 86%. Moreover, the inhibition in assay [6] was 0.87%. The RAM network inhibition in assay [7] was -0.15%.
`COc1ccc(-c2nc(CS(=O)(=O)CC(=O)Nc3ccc(Cl)cc3)c(C)o2)cc1`: the growth inhibition in assay [1] is -8.75%; in assay [2], -7.49%. In assay [3], the viability increase was -2.64%. Moreover, the viability was 48.5% in assay [4] and 49.6% in assay [5]. In addition, the inhibition in assay [6] is 2.77%. Further, the RAM network inhibition in assay [7] is 3.02%.
As for `O=C(Nc1ccccc1C(=O)NC(Cc1c[nH]c2ccccc12)C(=O)O)c1ccco1` (centres undefined), the growth inhibition in assay [1] is -11%; in assay [2] it was -11.3%. The viability increase in assay [3] was -2.96%. Moreover, the viability was 102% in assay [4] and 97.1% in assay [5]. Besides, the inhibition in assay [6] is 0.95%. Also, in assay [7], the RAM network inhibition was 2.94%.
`CC(=O)Nc1nc2c(F)cccc2s1`: the growth inhibition in assay [1] is -14.9%; in assay [2] it was -3%. Besides, the viability increase in assay [3] is -2.43%. The viability in assay [4] was 96.5%; in assay [5] it was 91.2%. For the same compound, in assay [6], the inhibition is 1.6%. Besides, in assay [7], the RAM network inhibition is 7.94%.
As for `COC(=O)CN(c1ccccc1)S(=O)(=O)c1ccccc1`, the growth inhibition was -15.8% in assay [1] and -2.47% in assay [2]. Moreover, the viability increase in assay [3] was -0.03%. Moreover, the viability in assay [4] is 101%; in assay [5] it was 99.8%. Further, the inhibition in assay [6] was 1.01%. In addition, the RAM network inhibition in assay [7] is 0.88%.
On to `CCN1CCN(CC(=O)Nc2ccc3c(c2)OCCO3)C(=O)C1=O`, for which the results for the growth inhibition in assay [1] and in assay [2] were 2.63% and 10.1%, respectively. The viability increase in assay [3] is 1.13%. For the same compound, the viability in assay [4] is 105%; in assay [5], 103%. Moreover, the inhibition in assay [6] is 0.675%. In addition, the RAM network inhibition in assay [7] is 2.49%.
Regarding `CCN(CCNC(=O)C1CCN(c2nnc(-n3cccc3)s2)CC1)c1ccccc1`, the growth inhibition in assay [1] was -4.1%; in assay [2], -6.63%. Moreover, the viability increase in assay [3] is -3.79%. Further, the viability is 90.6% in assay [4] and 92.7% in assay [5]. Besides, the inhibition in assay [6] was 0.38%. Further, the RAM network inhibition in assay [7] was 8.71%.
With `O=C(Cn1c(=O)n(-c2ccccc2)c(=O)n1CC(=O)N1CCCCC1)N1CCCCC1`, the growth inhibition in assay [1] is -8.76%; in assay [2], -2.77%. For the same compound, the viability increase in assay [3] is -0.69%. Also, the viability in assay [4] was 107%; in assay [5] it was 96.4%. Moreover, the inhibition in assay [6] is 0.495%. The RAM network inhibition in assay [7] is 0.57%.
As for `CCn1c(O)c(C2=NCCCC2)c2ccccc21`, the growth inhibition in assay [1] is 0.575%; in assay [2], 11.6%. In addition, the viability increase in assay [3] is -0.12%. The viability in assay [4] is 95%; in assay [5], 102%. For the same compound, the inhibition in assay [6] is -0.49%. In assay [7], the RAM network inhibition is 1.14%.
As to `CCOC(=O)C1CCN(S(=O)(=O)c2ccc3[nH]c(=O)oc3c2)CC1`, the growth inhibition is -10% in assay [1] and -5.23% in assay [2]. Further, the viability increase in assay [3] is -1.5%. In addition, the results for the viability in assay [4] and in assay [5] were 97.8% and 91.1%, respectively. For the same compound, in assay [6], the inhibition was 0.515%. Moreover, the RAM network inhibition in assay [7] is 2.82%.
`c1ccc(-c2nnc(SCc3nc4ccccc4[nH]3)n2Cc2ccco2)nc1`: the growth inhibition was -0.44% in assay [1] and 10.8% in assay [2]. In addition, in assay [3], the viability increase was -1.33%. The viability in assay [4] is 90.3%; in assay [5] it was 91%. The inhibition in assay [6] was 0.04%. In addition, in assay [7], the RAM network inhibition was -0.6%.
For `O=C(c1c(Cl)nc2sccn12)N1CCN(c2cccc(Cl)c2)CC1`, the growth inhibition in assay [1] was 0.85%; in assay [2], 18.6%. In assay [3], the viability increase is -4.96%. The values for the viability in assay [4] and in assay [5] were 13.8% (active) and 17.8% (active), respectively. For the same compound, the inhibition in assay [6] was 0.91%. Moreover, the RAM network inhibition in assay [7] is 5.21%.
On to `CC1Cc2ccccc2N1C(=O)Cn1cnc2ccccc2c1=O` (centres undefined), for which the growth inhibition in assay [1] was 3.42%; in assay [2] it was -17.3%. Also, the viability increase in assay [3] was 0.12%. Besides, the figures for the viability in assay [4] and in assay [5] were 99.4% and 93.3%, respectively. Further, the inhibition in assay [6] is -0.455%. In addition, the RAM network inhibition in assay [7] was -0.47%.

For the origin of these results see PubChem BioAssay.
